IC50 data for six compounds are collected here from ChEMBL document CHEMBL1148991, “Antifungal flavonoids from Hildegardia barteri” (J Nat Prod, 2005).

Holding throughout (format): functional, organism-based
For experiment [1], the system named is Candida albicans. Briefly: Antifungal activity against azole-sensitive Candida albicans by broth microdilution assay. Summed up: (§1)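 Follow-up panel of recent drug-resistant and drug-sensitive clinical Candida isolates, tested alongside quality control strains C. krusei ATCC 6258 and C. parapsilopsis ATCC 22019.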
For orientation: Broth dilution looks for growth in wells or tubes with falling amounts of substance.

Experiment [2] concerns Candida albicans. Put plainly: Antifungal activity against azole-resistant Candida albicans by broth microdilution assay. Summed up: as §1
The test system of experiment [3] is Nakaseomyces glabratus. Put plainly: Antifungal activity against azole-resistant Candida glabrata by broth microdilution assay. Summed up: as §1
In a further experiment the test system is Pichia kudriavzevii. Put plainly: Antifungal activity against azole-resistant Candida krusei by broth microdilution assay. Summed up:
as §1

Experiment [4] deals with Candida albicans. Put plainly: Antifungal activity against polyene-resistant Candida albicans by broth microdilution assay. Summed up:
as §1

Experiment [5] concerns Nakaseomyces glabratus. Briefly: Antifungal activity against polyene-resistant Candida glabrata by broth microdilution assay. Summed up:
as §1

Converted amounts (≈) assume the structure as drawn.

For the compound `OC(Cn1cncn1)(Cn1cncn1)c1ccc(F)cc1F` [FLUCONAZOLE], the IC50 (as a rule, the concentration that inhibits the measured activity by half) in the experiment on Candida albicans [1] was 0.12 µg/mL (≈ 0.392 µM); with Candida albicans [2], 256 µg/mL (≈ 836 µM); in the experiment with Nakaseomyces glabratus [3], 256 µg/mL (≈ 836 µM); with Pichia kudriavzevii, 128 µg/mL (≈ 418 µM).

As to `Cc1c(O)c(C)c2c(c1O)C(=O)C[C@@H](c1ccc(O)cc1)O2` [FARREROL], the IC50 with Candida albicans [1], with Candida albicans [4], in the experiment with Nakaseomyces glabratus [5], in the experiment with Candida albicans [2], in the experiment on Nakaseomyces glabratus [3] and with Pichia kudriavzevii was over 32 µg/mL in each case.

Take `COc1cc2c(cc1O)C[C@H](c1cc3c(cc1O)OCO3)CO2` [HILDEGARDIOL]: the IC50 with Candida albicans [1] was over 128 µg/mL; with Candida albicans [4], over 128 µg/mL; in the experiment on Nakaseomyces glabratus [5], over 128 µg/mL; in the experiment with Candida albicans [2], at least 64 µg/mL; in the experiment with Nakaseomyces glabratus [3], at least 64 µg/mL; in the experiment on Pichia kudriavzevii, over 128 µg/mL.

Consider `C[C@@H]1[C@H](O)[C@@H](C)/C=C/C=C/C=C/C=C/C=C/C=C/C=C/[C@H](O[C@@H]2O[C@H](C)[C@@H](O)[C@H](N)[C@@H]2O)C[C@@H]2O[C@](O)(C[C@@H](O)C[C@@H](O)[C@H](O)CC[C@@H](O)C[C@@H](O)CC(=O)O[C@H]1C)C[C@H](O)[C@H]2C(=O)O` [AMPHOTERICIN B], for which the IC50 in the experiment on Candida albicans [4] was 3 µg/mL (≈ 3.25 µM); in the experiment on Nakaseomyces glabratus [5], 4 µg/mL (≈ 4.33 µM).

For the compound `C[C@@H](c1ncncc1F)[C@](O)(Cn1cncn1)c1ccc(F)cc1F` [VORICONAZOLE], the IC50 in the experiment with Candida albicans [1] amounted to 0.007 µg/mL (≈ 0.02 µM); in the experiment on Candida albicans [2] it was 4 µg/mL (≈ 11.5 µM); with Nakaseomyces glabratus [3], 8 µg/mL (≈ 22.9 µM); with Pichia kudriavzevii, 1 µg/mL (≈ 2.86 µM).

For the compound `Oc1cc2c(cc1O)[C@@H]1Oc3cc4c(cc3[C@@H]1CO2)OCO4`, the IC50 in the experiment on Candida albicans [1] was determined as 128 µg/mL (≈ 426 µM); in the experiment with Candida albicans [4] it was 128 µg/mL (≈ 426 µM); in the experiment with Nakaseomyces glabratus [5] it was 32 µg/mL (≈ 107 µM); in the experiment with Candida albicans [2], 32 µg/mL (≈ 107 µM); in the experiment with Nakaseomyces glabratus [3], 32 µg/mL (≈ 107 µM); with Pichia kudriavzevii, 128 µg/mL (≈ 426 µM).
